Measurements: ChEMBL document CHEMBL1137523, “Efficient one-pot synthesis of biologically active polysubstituted aromatic amines” (Bioorg Med Chem, 2007)
In brackets after ≈: the same amount, converted by molar mass. Activity calls are given as the source filed them. The rule behind the calls is not given here.

Tests used:
L929 [1] = assay: Growth inhibition of mouse L929 cells after 5 days by MTT assay; type: functional, cell-based; conditions: L929, 120 h
Outline: (§1)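 L-929 cells (DSMZ) were grown in DME with 10% newborn calf serum at 37 °C, 10% CO2, in humid air. In microtiter plates, a suspension of 50,000 cells/mL was added to a serial dilution of inhibitor (2:1 cell suspension to dilution). Metabolic activity per well was read by MTT after 5 days.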

L929 [2] = assay: Growth inhibition of mouse L929 cells below 40 ug/mL after 5 days by MTT assay; type: functional, cell-based; outline: as §1
Potorous tridactylus = assay: Effect on cell morphology in PtK2 potoroo cells assessed as changes in morphology at 50 ug/mL after 18 hrs

| Structure (SMILES) | IC50 (L929 [1]) | Activity (L929 [2]) | Activity (Potorous tridactylus) |
| --- | --- | --- | --- |
| COc1ccc(NCC(C)C)cc1 | > 40 µg/mL | inactive | – |
| O=[N+]([O-])c1cc(O)ccc1NCc1ccccc1 | 9 µg/mL (≈ 36.8 µM) | – | Active |
| Cc1ccc(NCc2ccccc2)cc1 [N-BENZYL-4-METHYLANILINE] | > 40 µg/mL | inactive | – |
| COc1ccc(N(Cc2ccc([N+](=O)[O-])cc2)Cc2ccccc2OC)cc1 | > 40 µg/mL | – | – |
| COc1ccc(N(CC(C)C)CC(C)C)cc1 | 25 µg/mL (≈ 106 µM) | – | – |
| COc1ccc(N(Cc2ccccc2)Cc2ccc([N+](=O)[O-])cc2)cc1 | > 40 µg/mL | – | – |
| COc1ccc(N(Cc2ccccc2)Cc2ccccc2)cc1 | 12 µg/mL (≈ 39.6 µM) | – | – |
| CCCCCCCCCNc1ccc(OC)cc1 | 12 µg/mL (≈ 48.1 µM) | – | – |
| COc1ccc(NC(C)c2ccco2)cc1 (stereo unspecified) | 40 µg/mL (≈ 184 µM) | – | – |
| COc1ccc(NC(C)c2ccccc2)cc1 (stereo unspecified) | 30 µg/mL (≈ 132 µM) | – | – |
| Cc1ccc(N(CC(C)C)CC(C)C)cc1 | 13 µg/mL (≈ 59.3 µM) | – | – |
| COc1ccc(N(Cc2ccccc2OC)CC(C)C)cc1 | 15 µg/mL (≈ 50.1 µM) | – | – |
| COc1ccc(NCc2ccccc2OC)cc1 | 25 µg/mL (≈ 103 µM) | – | – |
| CCCCCCCCCN(CC(C)C)c1ccc(OC)cc1 | 20 µg/mL (≈ 65.5 µM) | – | – |
| c1ccc(CNc2ccccn2)cc1 | 35 µg/mL (≈ 190 µM) | – | – |
| CC(=O)c1ccc(NCc2ccccc2)cc1 | 22 µg/mL (≈ 97.7 µM) | – | – |
| O=C(O)Cc1ccc(NCc2ccccc2)cc1 | > 40 µg/mL | – | – |
| Cc1ccc(N(Cc2ccccc2)Cc2ccccc2)cc1 | 11 µg/mL (≈ 38.3 µM) | – | – |
| Cc1ccc(N(Cc2ccccc2)CC(C)C)cc1 | 5 µg/mL (≈ 19.7 µM) | – | Active |
| COc1ccc(N(Cc2ccccc2)CC(C)C)cc1 | 10 µg/mL (≈ 37.1 µM) | – | – |
| COc1ccc(N(Cc2ccc([N+](=O)[O-])cc2)CC(C)C)cc1 | > 40 µg/mL | inactive | – |
| COc1ccc(N(Cc2ccccc2)Cc2ccccc2OC)cc1 | > 40 µg/mL | inactive | – |
| COc1ccc(CNc2ccc(O)c([N+](=O)[O-])c2)cc1 | 20 µg/mL (≈ 72.9 µM) | – | – |
| COc1ccc(NCc2ccc([N+](=O)[O-])cc2)cc1 | > 40 µg/mL | – | – |
| COc1ccc(NC(C)c2ccsc2)cc1 (stereo unspecified) | 30 µg/mL (≈ 129 µM) | – | – |
